Measured values: ChEMBL document CHEMBL2331224 (J Med Chem, 2013)
Calls of active or inactive are those of the source. No cut-off for these calls is given here.

Tests used:
Mus musculus [1] = assay: Toxicity in ICR mouse assessed as increase in blood total cholesterol level at 30 mg/kg/day, po for 7 days; type: organism-based; parameters: route oral; conditions: in vivo, 168 h
Summary of the method: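 Male ICR mice, 6−7 weeks old, four per cage, grouped by body weight. Oral 30 mg/kg or vehicle (1% ethanol/0.5% CMC in water, 10 mL/kg) once daily for 7 days, body weight recorded daily. After overnight fasting, mice were weighed under ether, and liver was removed and weighed. Serum was analysed on a dry-chemistry analyser for TG, TCHO, ALP, CRE, BUN and other markers. n = 7−23, ANOVA.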

[2] = molecular target: T1, Retinoic acid receptor alpha (Homo sapiens) (UniProt P10276); assay: Transactivation of RARalpha (unknown origin) by luciferase reporter gene assay relative to Am80
T1 sequence (whole entry): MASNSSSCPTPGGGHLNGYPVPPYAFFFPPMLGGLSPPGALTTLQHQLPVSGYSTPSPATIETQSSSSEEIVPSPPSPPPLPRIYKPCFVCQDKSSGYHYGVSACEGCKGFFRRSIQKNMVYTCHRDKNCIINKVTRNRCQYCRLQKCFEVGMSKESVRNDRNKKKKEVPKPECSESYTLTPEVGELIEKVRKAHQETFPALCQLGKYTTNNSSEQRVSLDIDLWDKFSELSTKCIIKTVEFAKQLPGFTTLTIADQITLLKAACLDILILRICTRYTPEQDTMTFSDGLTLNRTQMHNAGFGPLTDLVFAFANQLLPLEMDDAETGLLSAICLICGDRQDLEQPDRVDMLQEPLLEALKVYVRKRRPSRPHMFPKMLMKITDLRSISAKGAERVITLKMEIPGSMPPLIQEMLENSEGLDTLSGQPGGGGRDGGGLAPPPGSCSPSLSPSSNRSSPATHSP

Mus musculus [3] = assay: Toxicity against KKAy mouse assessed as total cholesterol level at 10 mg/kg/day, po for 14 days (reference value: 153.2 +/- 11.1 mg/dL); type: organism-based; parameters: route oral; conditions: in vivo, 336 h
[4] = molecular target: T2, Retinoic acid receptor RXR-alpha (Mus musculus) (UniProt P28700); assay: Partial agonist activity at mouse RXRalpha expressed in COS1 cells by luciferase reporter gene assay relative to bexarotene; type: cell-based; conditions: COS-1
T2 sequence (whole entry): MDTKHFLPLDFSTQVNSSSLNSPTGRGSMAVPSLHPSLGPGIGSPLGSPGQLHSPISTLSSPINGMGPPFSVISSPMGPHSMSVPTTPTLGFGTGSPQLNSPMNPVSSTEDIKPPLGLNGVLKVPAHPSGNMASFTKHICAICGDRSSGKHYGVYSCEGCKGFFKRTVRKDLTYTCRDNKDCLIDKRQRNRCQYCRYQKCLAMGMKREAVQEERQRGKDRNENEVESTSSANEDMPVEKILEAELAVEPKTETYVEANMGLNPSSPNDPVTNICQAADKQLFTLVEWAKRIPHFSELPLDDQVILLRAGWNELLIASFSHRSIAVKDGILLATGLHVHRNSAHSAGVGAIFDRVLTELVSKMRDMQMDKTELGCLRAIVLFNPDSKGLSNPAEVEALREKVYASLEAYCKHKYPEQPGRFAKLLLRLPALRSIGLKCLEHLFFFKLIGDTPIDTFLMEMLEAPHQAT

[5] = molecular target: T3, Retinoic acid receptor beta (Homo sapiens) (UniProt P10826); assay: Transactivation of RARbeta (unknown origin) by luciferase reporter gene assay relative to Am80
T3 sequence (whole entry): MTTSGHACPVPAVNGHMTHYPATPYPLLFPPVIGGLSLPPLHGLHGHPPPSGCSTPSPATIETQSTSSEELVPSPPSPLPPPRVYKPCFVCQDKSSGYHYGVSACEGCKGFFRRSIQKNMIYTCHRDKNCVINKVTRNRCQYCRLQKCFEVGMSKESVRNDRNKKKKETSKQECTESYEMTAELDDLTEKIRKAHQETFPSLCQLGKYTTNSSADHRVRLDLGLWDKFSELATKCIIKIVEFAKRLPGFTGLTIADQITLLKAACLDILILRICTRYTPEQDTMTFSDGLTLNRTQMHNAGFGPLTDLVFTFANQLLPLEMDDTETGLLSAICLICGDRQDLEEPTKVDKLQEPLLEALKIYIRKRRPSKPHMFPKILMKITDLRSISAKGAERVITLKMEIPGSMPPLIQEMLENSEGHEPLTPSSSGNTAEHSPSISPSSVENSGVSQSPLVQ

[6] = molecular target: RXR alpha/PPAR gamma (Homo sapiens) (UniProt P37231+P19793); assay: Transactivation of PPARgamma/RXRalpha (unknown origin) by luciferase reporter gene assay relative to TIPP703; type: protein-complex assay
Summary of the method: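 Heterodimer reporter in COS-1 cells co-transfected with RXRα (0.5 μg), partner receptor (LXRα for line 2, PPARγ for line 3; 0.5 μg), partner response element-luciferase (4.0 μg), and SEAP. Compound (DMSO below 1%) with ~2.0 × 10⁴ cells/well, 18 h, 37 °C; luciferase normalized to SEAP; triplicate, three runs.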

Mus musculus [7] = assay: Antidiabetic activity in KKAy mouse assessed as reduction in blood glucose level on day 4 to 12 at 10 mg/kg/day, po for 14 days; type: functional, organism-based
Summary of the method: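 Male KK-A^y mice, housed singly after 6 weeks' acclimation and grouped by blood glucose. Oral 10 mg/kg/day or vehicle (1% ethanol/0.5% CMC in water, 10 mL/kg) for 14 days. Body weight, food and water intake were followed. Fed blood glucose was taken from the tail vein by the glucose oxidase method. n = 4−5, ANOVA.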

Mus musculus [8] = assay: Antidiabetic activity in KKAy mouse at 10 mg/kg/day, po for 14 days measured on day 15 by oral glucose tolerance test relative to control; type: functional, organism-based
Summary of the method: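 On day 15, KK-A^y mice dosed orally at 10 mg/kg/day for 14 days were fasted 17 h and given oral glucose at 1 g/kg. Blood glucose was read by glucose oxidase at 0, 15, 30, 45, 60, 90 and 120 min. n = 4−5.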

- Activity [2]: Active
- Activity [4]: Active
- Activity [5]: Active
- Activity [6]: Active
Structure (SMILES): Cc1cc2c(cc1-n1c(C(F)(F)F)nc3cc(C(=O)O)ccc31)C(C)(C)CCC2(C)C
- Activity (Mus musculus [1]): Non-toxic
- Activity (Mus musculus [3]): 155.3 mg/dL
- Activity (Mus musculus [7]): Active
- Activity (Mus musculus [8]): inactive
